Experimental findings from ChEMBL document CHEMBL1126616, “1,2-Cyclomethylenecarboxylic monoamide hydroxamic derivatives. A novel class of non-amino acid angiotensin converting enzyme inhibitors” (J Med Chem, 1993) are described below.

Data set [1] deals with T1, Angiotensin-converting enzyme (Rattus norvegicus, UniProt P47820).
T1 sequence (P47820 whole entry): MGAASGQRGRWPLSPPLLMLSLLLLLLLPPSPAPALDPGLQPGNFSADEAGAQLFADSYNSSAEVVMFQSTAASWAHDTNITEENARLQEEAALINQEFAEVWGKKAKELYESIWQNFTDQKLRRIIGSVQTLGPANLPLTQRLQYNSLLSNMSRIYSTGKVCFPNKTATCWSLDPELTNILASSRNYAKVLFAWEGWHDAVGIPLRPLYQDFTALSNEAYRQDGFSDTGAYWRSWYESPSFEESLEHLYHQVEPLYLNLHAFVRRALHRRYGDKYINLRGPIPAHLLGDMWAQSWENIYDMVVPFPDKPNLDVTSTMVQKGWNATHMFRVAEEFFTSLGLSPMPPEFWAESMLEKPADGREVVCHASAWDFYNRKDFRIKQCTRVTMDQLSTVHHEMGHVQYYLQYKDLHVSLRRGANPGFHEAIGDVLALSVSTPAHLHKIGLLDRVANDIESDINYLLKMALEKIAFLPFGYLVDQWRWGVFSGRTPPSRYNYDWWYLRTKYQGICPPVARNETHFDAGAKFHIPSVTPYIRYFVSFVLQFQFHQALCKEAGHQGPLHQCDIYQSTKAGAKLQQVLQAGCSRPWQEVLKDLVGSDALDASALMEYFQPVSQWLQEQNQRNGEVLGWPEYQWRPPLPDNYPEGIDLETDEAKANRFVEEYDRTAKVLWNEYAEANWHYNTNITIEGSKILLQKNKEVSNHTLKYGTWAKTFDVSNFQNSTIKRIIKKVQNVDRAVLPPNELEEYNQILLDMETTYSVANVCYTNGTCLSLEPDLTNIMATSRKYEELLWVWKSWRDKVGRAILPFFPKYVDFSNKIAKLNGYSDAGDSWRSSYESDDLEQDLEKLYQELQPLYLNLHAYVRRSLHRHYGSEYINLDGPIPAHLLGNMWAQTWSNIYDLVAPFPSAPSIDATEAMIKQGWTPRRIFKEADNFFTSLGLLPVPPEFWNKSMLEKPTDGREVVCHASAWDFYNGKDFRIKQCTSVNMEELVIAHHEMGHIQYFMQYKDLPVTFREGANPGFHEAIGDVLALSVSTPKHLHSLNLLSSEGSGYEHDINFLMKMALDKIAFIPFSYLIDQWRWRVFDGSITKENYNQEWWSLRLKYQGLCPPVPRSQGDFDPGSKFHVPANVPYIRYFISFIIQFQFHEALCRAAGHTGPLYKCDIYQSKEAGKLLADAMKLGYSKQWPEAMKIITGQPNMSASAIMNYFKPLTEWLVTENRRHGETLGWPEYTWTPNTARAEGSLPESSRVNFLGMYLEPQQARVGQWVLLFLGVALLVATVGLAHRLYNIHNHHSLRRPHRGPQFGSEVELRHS
In words: In vitro inhibitory activity against rat serum angiotensin I converting enzyme using hippuryl-glycyl-glycine as substrate. It counts as cell-free.

The species named for data set [2] is Rattus norvegicus. The data set can be described thus: Maximum rate for the hydrolysis of hippuryl-glycyl-glycine by rat serum ACE. It counts as ADME. An outline of the steps: (§1)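 For rat serum ACE kinetics, the dependence of hippurylglycylglycine hydrolysis rate on substrate concentration was measured at increasing inhibitor concentrations. Apparent Km and Vmax were derived for each inhibitor level.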

The species named for data set [3] is Rattus norvegicus. In words: Maximum rate for the hydrolysis of hippuryl-glycyl-glycine by rat serum ACE at the concentration of 12 nM. The conditions noted are these: 0.012 µM. Format: ADME. An outline of the steps: as §1
For data set [4], the species on record is Rattus norvegicus. In words: Maximum rate for the hydrolysis of hippuryl-glycyl-glycine by rat serum ACE at the concentration of 3 nM. It counts as ADME. As to conditions: 0.003 µM. An outline of the steps: as §1
For data set [5], the species on record is Rattus norvegicus. The data set can be described thus: Maximum rate for the hydrolysis of hippuryl-glycyl-glycine by rat serum ACE at the concentration of 6 nM (mean +/- SEM). It counts as ADME. The conditions noted are these: 0.006 µM. An outline of the steps: as §1
Substrate in data set [6]: CN(CC(=O)NO)C(=O)C1CCCCC1C(=O)O
The data set can be described thus: Michaelis-Menten's constant for the hydrolysis of hippuryl-glycyl-glycine by rat serum ACE at the concentration of 12 nM. Format: cell-free. An outline of the steps:
as §1

Substrate in data set [7]: CN(CC(=O)NO)C(=O)C1CCCCC1C(=O)O
The data set can be described thus: Michaelis-Menten's constant for the hydrolysis of hippuryl-glycyl-glycine by rat serum ACE at the concentration of 3 nM. A digest of the protocol:
as §1

Substrate in data set [8]: CN(CC(=O)NO)C(=O)C1CCCCC1C(=O)O
The data set can be described thus: Michaelis-Menten's constant for the hydrolysis of hippuryl-glycyl-glycine by rat serum Angiotensin I Converting Enzyme at the concentration of 6 nM. Format: cell-free. An outline of the steps: as §1

Substrate in data set [9]: CN(CC(=O)NO)C(=O)C1CCCCC1C(=O)O
In words: Michaelis-Menten's constant for the hydrolysis of hippuryl-glycyl-glycine by rat serum ACE. Format: cell-free. A digest of the protocol:
as §1

Usually IC50 stands for the point on the concentration scale where inhibition reaches its midpoint. A lower IC50 goes with higher potency. Turning to `O=C(O)CCC(=O)N1CCCC1C(=O)O` (stereo unspecified), the IC50 in data set [1] was determined as 624000 nM.

Regarding `O=C(CNC(=O)C1CCCCC1C(=O)O)NO` (cis isomer), the midpoint of inhibition in data set [1], the IC50, lay at 3000 nM.

As for `CCN(CC(=O)NO)C(=O)C1CCCCC1C(=O)O` (trans isomer), inhibition in [1] was half-maximal at 14 nM (IC50).

As for `CN(CC(=O)NO)C(=O)C1CCCCC1C(=O)O` (stereo in doubt; 21b), the IC50 in [1] was determined as 1800 nM.

In turn, `CN(CC(=O)NOCc1ccccc1)C(=O)C1CCCCC1C(=O)O` (cis isomer) had a half-maximal inhibitory concentration (IC50) in data set [1] greater than 150000 nM.

In data set [1], `CCCN(CC(=O)NO)C(=O)C1CCCCC1C(=O)O` (trans isomer) had a half-inhibitory concentration (IC50) of 150 nM.

`CCCN(CC(=O)NO)C(=O)C1CCCCC1C(=O)O` (cis isomer) displayed an IC50 in [1] of 400 nM.

Regarding `O=C(CNC(=O)C1CCCCC1C(=O)O)NOCc1ccccc1` (stereo in doubt; 9b), in data set [1], the IC50 is greater than 150000 nM.

Molecule `O=C(O)C1CCCCC1C(=O)CCS` (trans isomer) showed an IC50 in [1] of 1700 nM.

For the molecule `CCN(CC(=O)NO)C(=O)C1CCCCC1C(=O)O` (stereo in doubt; 10g), the IC50 in [1] was found to be 18 nM.

`O=C(CNC(=O)C1CCCCC1C(=O)O)NO` (trans isomer) displayed an IC50 in data set [1] of 1500 nM.

As to `O=C(O)C1CCCCC1C(=O)NCCS` (trans isomer), in data set [1], the IC50 was greater than 150000 nM.

Regarding `CCN(CC(=O)O)C(=O)C1CCCCC1C(=O)O` (stereo in doubt; 7e), the midpoint of inhibition in [1], the IC50, lay at 97000 nM.

In [1], `CCN(CC(=O)O)C(=O)C1CCCC1C(=O)O` (cis isomer) returned an IC50 greater than 150000 nM.

In data set [1], `CCN(CC(=O)NO)C(=O)C1CCCCC1C(=O)O` (stereo in doubt; 21d) displayed an IC50 of 2900 nM.

For `O=C(O)C1CCCC1C(=O)NCCS` (stereo unspecified), the IC50 in data set [1] is 11000 nM.

As to `CC(C)N(CC(=O)NO)C(=O)C1CCCCC1C(=O)O` (trans isomer), the IC50 in data set [1] was determined as 500 nM.

Molecule `O=C(CNC(=O)C1CCCCC1C(=O)O)NOCc1ccccc1` (cis isomer) yielded an IC50 in data set [1] greater than 150000 nM.

For `CCN(CC(=O)NO)C(=O)C1CCCCC1C(=O)O` (cis isomer), it took 57 nM to reach half-maximal inhibition in data set [1] (IC50).

In [1], `O=C(O)C1CCCCC1C(=O)CCS` (stereo unspecified) yielded an IC50 of 1400 nM.

In [1], `CCN(CC(=O)NO)C(=O)C1CCCCC1C(=O)O` (stereo in doubt; 16c) returned a concentration for half-maximal inhibition (IC50) of 2900 nM.

Turning to `CN(CC(=O)NO)C(=O)C1CCCCC1C(=O)O` (trans isomer), half-maximal inhibition in data set [1] (IC50) required 45 nM.

`CCN(CC(=O)O)C(=O)C1CCCCC1C(=O)O` (stereo in doubt; 7d) returned an IC50 in data set [1] of 75000 nM.

`CCCN(CC(=O)O)C(=O)C1CCCCC1C(=O)O` (stereo unspecified) came in with an IC50 in data set [1] greater than 150000 nM.

In data set [1], `CN(CC(=O)O)C(=O)C1CCCCC1C(=O)O` (cis isomer) registered an IC50 greater than 150000 nM.

For the molecule `O=C(O)C1CCCCC1C(=O)NCCS` (stereo in doubt; 8b), the IC50 in [1] came out at 10000 nM.

Turning to `CN(CC(=O)NO)C(=O)C1CCCCC1C(=O)O` (stereo in doubt; 16b), in data set [1], the IC50 came out at 24 nM.

In turn, `CN(CC(=O)NO)C(=O)C1CCCCC1C(=O)O` (stereo in doubt; 16a) registered an IC50 in data set [1] of 23500 nM.

As for `CN(CC(=O)NO)C(=O)C1CCCC1C(=O)O` (stereo unspecified), the midpoint of inhibition in data set [1], the IC50, lay at 1400 nM.

Take `CCN(CC(=O)NO)C(=O)C1CCCCC1C(=O)O` (stereo in doubt; 21c): half-maximal inhibition in data set [1] (IC50) required 28 nM.

With `CN(CC(=O)NOCc1ccccc1)C(=O)C1CCCCC1C(=O)O` (stereo in doubt; 9e), the IC50 in data set [1] was greater than 150000 nM.

With `CN(CC(=O)NOCc1ccccc1)C(=O)C1CCCC1C(=O)O` (stereo unspecified), in data set [1], the IC50 is greater than 150000 nM.

The molecule `O=C(O)CNC(=O)C1CCCCC1C(=O)O` (stereo unspecified) yielded an IC50 in data set [1] greater than 150000 nM.

In [1], `CC(CC(=O)NO)C(=O)N1CCC[C@H]1C(=O)O` (stereo partly specified) had an IC50 of 600 nM.

In data set [1], `CN(CC(=O)NO)C(=O)C1CCCCC1C(=O)O` (cis isomer) yielded an IC50 of 12 nM.

Regarding `CN(CC(=O)NO)C(=O)C1CCCCC1C(=O)O` (stereo in doubt; 21a), the Vmax in the data set listed under Rattus norvegicus [2] stood at 1.31 uM min-1 ml-1; in the data set filed under Rattus norvegicus [3] it was 1.36 uM min-1 ml-1; in the data set filed under Rattus norvegicus [4], 1.25 uM min-1 ml-1; in the data set listed under Rattus norvegicus [5], 1.16 uM min-1 ml-1. In data set [1], this molecule displayed a concentration for half-maximal inhibition (IC50) of 7 nM.

The molecule `CCN(CC(=O)NOCc1ccccc1)C(=O)C1CCCCC1C(=O)O` (trans isomer) gave an IC50 in [1] greater than 150000 nM.

With `CCN(CC(=O)NOCc1ccccc1)C(=O)C1CCCCC1C(=O)O` (cis isomer), the IC50 in data set [1] was greater than 150000 nM.

B1: Angiotensin-converting enzyme (Rattus norvegicus), P47820 (protein)
chain: T1 sequence (P47820 whole entry)
What is called Km is the concentration of substrate that gives half-maximal velocity. On to B1, for which the Km was found to be 129 mM in data set [6], 43 mM in data set [7], 62 mM in data set [8] and 21 mM in data set [9].
